Screening data (PubChem BioAssay)
FAK inh: FAK (human) kinase inhibition | Q05397 | biochemical FAK kinase activity assay | inhibition, %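 (tested at 7 µM)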 | 97,000 tested, 0.84% active | AID 727; in the data active = inhibition above about 19%;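 note: 0% = DMSO and 100% = reference compound high control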
LYP inh 2: inhibitors of human LYP (PTPN22) phosphatase; inhibition, % at 2 µM; Q9Y2R2; recombinant LYP catalytic domain, DiFMUP fluorescence; 96,000 tested, 0.21% active; AID 640;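 active = inhibition at 2 µM at or above a set limit, the screen mean plus 3 SD, cut at about 24% in these data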;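 note: 0% = DMSO with enzyme and 100% = enzyme fully blocked by orthovanadate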
HIV Rev-RRE inh: disrupts HIV-1 Rev binding to RRE RNA; 97,000 tested, 0.79% active; inhibition, % at 8 µM; P05866; Rev peptide-RRE RNA binding, FRET; AID 704;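 active = inhibition above the screen-wide mean plus 3 SD, cut at about 35% in these data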;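 note: 0% = median DMSO wells and 100% = median Neomycin B control wells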
Target sequence (P05866 whole entry, looked up): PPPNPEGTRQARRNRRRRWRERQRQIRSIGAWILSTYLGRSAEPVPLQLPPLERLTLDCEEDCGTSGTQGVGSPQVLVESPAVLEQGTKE
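Test system – labelled RRE RNA duplex and labelled Rev peptide · Reagent – labelled Rev peptide · Doses – one concentration, 8 µM nominal · Incubation – 5 + 15 min at 25 °C · Signal – FRET fluorescence readout · Read-out basis – % inhibition of FRET ratio versus controls · Control set – DMSO wells as 0% and neomycin B wells as 100% inhibition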
LYP act: increases human PTPN22 phosphatase activity | Q9Y2R2 | recombinant LYP, DiFMUP fluorescence; 0 = plate median, 100 = signal doubled | activation, % at 2 µM | 96,000 tested, 0.11% active;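 active = activation at 2 µM above a set limit, the mean plus 5 SD, cut at about 37% in these data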
* marks the source's active call; other numbers are inactive results; [ ] = another dose, or the depositor's remark. Most compounds without a hit are left out; they make up all but 1.8% or so of the library.

SMILES | FAK inh | LYP inh 2 | HIV Rev-RRE inh | LYP act
Cc1cc(C)cc(OC(=O)CCN2C(=O)c3ccccc3C2=O)c1 | 3 | -6 | 6 | 7
COc1cccc2c1C(=O)c1ccc3ccccc3c1C2=O | 16 | 1 | 5 | -1
Cc1nc(NC(C)C)c2cnn(CCc3ccccc3)c2n1 | 5 | 8 | 1 | -8
COc1ccccc1NC(=O)CSc1nc2n[nH]c(C)c2c(=N)n1-c1ccccc1Cl | 21* | -5 | 5 | 2
Cc1ccsc1C1C=C(c2cccc(Br)c2)Nc2ncnn21 (centres undefined) | 3 | 3 | 81*[fluorescence artefact?] | -3
Cc1oc2c(c1C(=O)c1ccc(Cl)cc1)C(=O)C(=O)c1ccccc1-2 | 16 | 2 | 8 | 2
O=C(CSc1nc2ccc(S(=O)(=O)N3CCOCC3)cc2[nH]1)N1CCOCC1 | 2 | 34* | 3 | -36
CCCSc1cc(N2CCOCC2)nc(-c2ccccc2Cl)n1 | 2 | 7 | 10 | -9
CCN1C(=O)CS/C1=C(\C#N)S(=O)(=O)c1ccccc1 | -1 | 2 | 37* | -2
O=C(c1ccc(Cl)cc1)c1cnc(-c2ccc(Cl)cc2)s1 | 1 | 41* | 2 | -40
CC(C)Oc1ccc(C(=O)NCc2cccs2)cc1 | 0 | -2 | -4 | 0
COc1ccc(OC)c(S(=O)(=O)N2c3cc(F)ccc3CCC2C)c1 (centres undefined) | -3 | -16 | 12 | 11
Cc1ccc(/C=C/C2=Cc3c(sc(NC(=O)CSc4n[nH]c(N)n4)c3C#N)C(C)(C)C2)o1 | 13 | 3 | 47* | -6
O=C(Nc1nc(-c2ccccn2)cs1)c1ncc(Cl)c(Cl)c1Cl | -7 | 27* | 7 | -26
CCCc1cc(SCC(=O)Nc2c(C)n(C)n(-c3ccccc3)c2=O)n2c(nc3ccccc32)c1C#N | -3 | 18 | 41* | -17
CCC(=O)NCCc1nc2ccccc2n1Cc1ccc(C)cc1 | 3 | 10 | -1 | -8
CNC(=S)NNC(=O)c1cccn(Cc2ccc(Cl)c(Cl)c2)c1=O | 2 | 69* | 3 | -69
O=C1NC(=S)N/C1=C/c1cc([N+](=O)[O-])ccc1O | -2 | 2 | 111*[fluorescence artefact?] | -2
CSc1nsc(/C=C/Nc2ccc(C)cc2)c1C#N | -1 | 11 | 58* | -8
Cc1ccc(C(=O)C(C(=O)/C=C/c2ccccc2)=C2SCCCS2)cc1 | -2 | -4 | 16 | 4
Cc1cc(C)c(NC(=O)/C=C\C(=O)O)c([N+](=O)[O-])c1 | -5 | 2 | 11 | -6
CC1=Nc2ccccc2/C1=C/c1sc(=N)n(-c2nccs2)c1O | -4 | 7 | 62* | -10
O=[N+]([O-])c1cccc(/C=C/c2nc(C=Nc3ccccc3)c(O)o2)c1 | 1 | -3 | 41* | 5
COc1cc(OC)nc(Oc2ccccc2C(=O)Oc2ccc(F)cc2Cl)n1 | -5 | -9 | 8 | 12
Cc1ccc(/C(O)=C2/C(=O)C(=O)N(CCN3CCOCC3)C2c2cccs2)cc1 (centres undefined) | 3 | 2 | 1 | 3
SMILES | FAK inh | LYP inh 2 | HIV Rev-RRE inh | LYP act
O=C1NC(c2ccco2)Nc2sc3c(c21)CCN(Cc1ccccc1)C3 (centres undefined) | 1 | 11 | 70* | -14
S=c1[nH]ncn1/N=C/c1ccccn1 | -1 | -24 | 11 | 26
CCn1cc(/C=C(/C#N)S(=O)(=O)c2ccccc2)cn1 | -2 | 4 | 3 | -3
CO/N=C\Cc1oc(=O)c(NC(=O)c2ccccc2)cc1C(=O)OC | -1 | 2 | 19 | -2
C=CCN1C(=O)C2(NNc3ccccc3O2)c2ccccc21 (centres undefined) | 0 | -14 | 69* | 10
CCNC(=O)NC(=O)C(C)Sc1nc2ccccc2n1CC(C)C (centres undefined) | 6 | 17 | 10 | -14
CC(=O)N1C(=O)C(=C2C=C(C)OC(C)=C2)c2ccccc21 | 7 | 0 | 110*[fluorescence artefact?] | -2
CCOC(=O)C1=C(C)OC(N)=C(C#N)C1c1c(C)nn(-c2ccc(C)cc2)c1Cl (centres undefined) | 0 | 33* | 17 | -30
Cc1c(C(=O)OCC(C)C)[nH]c2c1C(=O)CC(c1ccco1)C2 (centres undefined) | 15 | 3 | 4 | -4
O=C(c1ccco1)N1CCN(C(=O)c2cc(-c3ccccn3)nc3ccccc23)CC1 | -3 | 4 | 13 | -7
COc1cccc(C(=O)Nc2ccc(F)c(F)c2F)c1 | 2 | -7 | 1 | 10
O=c1oc2ccccc2c(Nc2ccc(O)cc2)c1[N+](=O)[O-] | 6 | 20 | 5 | -17
C=CCN=C(NC#N)SCC(=O)c1cccc(OC)c1 | 11 | 5 | 3 | -6
CCCNC(=O)COC(=O)c1ccccc1OCc1ccc(Cl)cc1 | 1 | 4 | 19 | -2
COC(=O)c1cccc(NC(=O)CCCOc2cccc(C)c2)c1 | 0 | 0 | 11 | 2
Cc1nnc2sc(-c3ccc(NC(=O)c4cccnc4)cc3)nn12 | -1 | 0 | 7 | 4
Cc1cccc(/C=C/C(=O)c2cc(Br)ccc(=O)c2O)c1 | -4 | -4 | 37* | 1
Cn1c(CNC2CCCCC2)c(C#N)c2ccccc21 | -7 | -19 | 1 | 22
O=C1/C(=C/c2ccccc2)Nc2ccccc21 | 15 | 2 | 129*[fluorescence artefact?] | 3
O=C(Nc1nnc(COc2ccc(Cl)cc2)s1)c1ccc([N+](=O)[O-])cc1 | 0 | 24* | 5 | -22
N#CC1=C(N)SC(N)=C(C#N)C1Cc1ccccc1 | 1 | -8 | 47* | 6
CCOc1ccc(C(=O)Nc2ccc(N3CCCC3)cc2)cc1 | 17 | 1 | 8 | 2
CCOc1ccc(-c2csc(N)c2C(=O)OC)cc1 | -3 | 30* | 0 | -29
Clc1ccc2[nH]c3c(NCCCN4CCOCC4)ncnc3c2c1 | 12 | -1 | 10 | -2
COC(=O)c1cc(NC(=O)c2ccccc2)c(=O)oc1C/C=N\OCc1ccc(Cl)cc1Cl | -3 | 8 | 48* | -7
COc1ccc(N(CC(=O)NCCSC2CCCCC2)S(C)(=O)=O)c(OC)c1 | -4 | -1 | 2 | -1
Cn1c(=O)oc2cc(S(=O)(=O)NCC3CCCO3)ccc21 (centres undefined) | 0 | 0 | 53* | -1
Cc1nnc(NC(=O)CSCc2ccccc2)s1 | -1 | -36 | 8 | 35
CCCn1c(Nc2ccc(Cl)cc2)nc2ccccc21 | 1 | 38* | 3 | -35
